Experimental data reported in ChEMBL document CHEMBL4613269, “2-((4-Arylpiperazin-1-yl)methyl)benzonitrile Derivatives as Orally Available Inhibitors of Hepatitis C Virus with a Novel Mechanism of Action” (J Med Chem, 2020).
The source made the active and inactive calls. The rule behind the calls is not given here.

Key:
[1] = Cmax in beagle dog at 5 mg/kg, iv measured after 0.08 to 72 hrs post dose by LC-MS/MS analysis; assay type: ADME, organism-based, Canis lupus familiaris; parameters: dose 5 mg/kg, route intravenous; conditions: in vivo
Method in brief: (§1)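 Single dose to fasted (12 h) animals: oral gavage 15 mg/kg as suspension in 0.5% CMC-Na, or iv 5 mg/kg dissolved in citric acid buffer pH 5.0 with 2.5% DMSO. Jugular vein blood on heparin at 0.08 (iv only) to 72 h. Plasma assayed by LC-MS/MS; parameters from noncompartmental analysis.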

Hepatitis C virus [2] = assay: Antiviral activity against wild type HCV by qRT-PCR analysis based by Reed-Muench method; assay type: functional, organism-based, Hepacivirus hominis
Method in brief: (§2)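 Huh7.5 cells seeded 24 h, then infected with wild-type (or mutant) HCV with compound added at the same time. Incubated 72 h. Intracellular HCV RNA measured by qRT-PCR, 2^-ΔCt method, normalized to GAPDH. Eight-step 1:5 serial dilutions in triplicate; EC50 by Reed & Muench; three independent experiments.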

[3] = AUC (0 to 72 hrs) in beagle dog at 15 mg/kg, po measured after 0.08 to 72 hrs post dose by LC-MS/MS analysis; assay type: ADME, organism-based, Canis lupus familiaris; parameters: time < 72 hr, dose 15 mg/kg, route oral; conditions: in vivo; method in brief: as §1
[4] = Toxicity in Kunming mouse assessed as effect on body weight at 250 to 1000 mg/kg dosed via single oral gavage and measured on day 7 post treatment; assay type: organism-based; conditions: in vivo
Method in brief: (§3)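 Kunming mice, 4 groups of n = 6 (3 male, 3 female). Fasted from 12 h before to 1 h after dosing. Single oral gavage of 250, 500 or 1000 mg/kg suspended in 0.5% CMC-Na, or vehicle alone. Followed for 7 days: survival, body weight before and at day 7. Day-7 blood taken for AST, ALT, urea nitrogen and creatinine.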

[5] = Toxicity in Kunming mouse assessed as effect on […] level at 250 to 1000 mg/kg dosed via single oral gavage and measured on day 7 post treatment; assay type: organism-based; conditions: in vivo; method in brief: as §3
Zika virus = assay: Antiviral activity against Zika virus infected in Vero E6 cells assessed as reduction in virus-induced cytopathic effect incubated for 96 hrs by CCK8 assay; assay type: functional, organism-based; conditions: Vero C1008, 96 h
[6] = Cmax in beagle dog at 15 mg/kg, po measured after 0.08 to 72 hrs post dose by LC-MS/MS analysis; assay type: ADME, organism-based, Canis lupus familiaris; parameters: dose 15 mg/kg, route oral; conditions: in vivo; method in brief: as §1
[7] = Cytotoxicity in African green monkey Vero E6 cells assessed as reduction in cell viability; assay type: cell-based, Vero C1008; conditions: chlorocebus sabaeus
[8] = Cytotoxicity in African green monkey Vero cells assessed as reduction in cell viability; assay type: cell-based; conditions: chlorocebus sabaeus
[9] = Drug level in beagle dog at 15 mg/kg, po measured after 72 hrs post dose by LC-MS/MS analysis; assay type: ADME, organism-based, Canis lupus familiaris; conditions: in vivo, read-out: Drug uptake; method in brief: as §1
[10] = Selectivity index, ratio of CC50 for cytotoxicity in African green monkey Vero E6 cells to EC50 for Antiviral activity against Zika virus infected in Vero E6 cells; assay type: toxicity, cell-based, Vero C1008; conditions: read-out: Ratio CC50/EC50
[11] = Toxicity in Kunming mouse at 250 to 1000 mg/kg dosed via single oral gavage and measured on day 7 post treatment; assay type: organism-based; conditions: in vivo; method in brief: as §3
Hepatitis C virus [12] = assay: Antiviral activity against HCV expressing NS3 A156T mutant by qRT-PCR analysis based by Reed-Muench method; assay type: functional, organism-based, Hepacivirus hominis
Method in brief: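 Huh7.5 cells seeded at 3×10^4/cm², infected 24 h later with wild-type or mutant HCV stock while compound or solvent was added at the same time. Intracellular HCV RNA measured by qRT-PCR at 72 h, normalised to GAPDH, 2^-ΔCT method. EC50 by Reed & Muench from eight-step 1:5 serial dilutions, triplicate wells.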

[13] = Apparent Volume of distribution in beagle dog at 15 mg/kg, po measured after 0.08 to 72 hrs post dose by LC-MS/MS analysis; assay type: ADME, organism-based, Canis lupus familiaris; conditions: in vivo; method in brief: as §1
Hepatitis C virus [14] = assay: Antiviral activity against HCV J6/JFH/JC1 infected in human Huh7.5 cells assessed as reduction in viral RNA levels incubated for 72 hrs by qRT-PCR analysis; assay type: functional, organism-based; method in brief: as §2
[15] = AUC (0 to 72 hrs) in beagle dog at 5 mg/kg, iv measured after 0.08 to 72 hrs post dose by LC-MS/MS analysis; assay type: ADME, organism-based, Canis lupus familiaris; parameters: time < 72 hr, dose 5 mg/kg, route intravenous; conditions: in vivo; method in brief: as §1
Hepatitis C virus [16] = assay: Antiviral activity against HCV J6/JFH/JC1 infected in human Huh7.5 cells incubated for 72 hrs by In-Cell Western assay; assay type: functional, organism-based, Hepacivirus hominis; conditions: J6/JFH/JC1, Huh7.5, 72 h
Method in brief: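 Huh7.5 cells infected with HCVcc (MOI 0.1) and treated with compound at the same time for 72 h. Cells fixed with PFA, permeabilized, then stained for HCV Core and GAPDH with IR-dye secondaries. Core signal normalized to GAPDH. Eight-step 1:5 dilutions in triplicate; EC50 by Reed & Muench; mean of three experiments.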

[17] = Toxicity in Kunming mouse assessed as effect on ALT level at 250 to 1000 mg/kg dosed via single oral gavage and measured on day 7 post treatment; assay type: organism-based; conditions: in vivo; method in brief: as §3
[18] = Toxicity in Kunming mouse assessed as induction of mortality at 250 to 1000 mg/kg dosed via single oral gavage and measured on day 7 post treatment; assay type: organism-based; conditions: in vivo; method in brief: as §3
[19] = Drug level in beagle dog at 5 mg/kg, iv measured after 24 hrs post dose by LC-MS/MS analysis; assay type: ADME, organism-based, Canis lupus familiaris; conditions: in vivo, read-out: Drug uptake; method in brief: as §1
Hepatitis C virus [20] = assay: Antiviral activity against HCV GS4.3 infected in human Huh7.5 cells assessed as […] at 0.008 to 1 uM pre-incubated with drug for 2 hrs before viral infection and measured after 72 hrs by Western blot assay; assay type: functional, organism-based; conditions: Hepacivirus hominis
[21] = Tmax in beagle dog at 15 mg/kg, po measured after 0.08 to 72 hrs post dose by LC-MS/MS analysis; assay type: ADME, organism-based, Canis lupus familiaris; conditions: in vivo
[22] = Clearance in Sprague-Dawley rat at 15 mg/kg, po measured after 0.08 to 72 hrs post dose by LC-MS/MS analysis; assay type: ADME, organism-based; conditions: in vivo; method in brief: as §1
Influenza A virus = assay: Antiviral activity against influenza A virus H3N2/95-359 infected in MDCK cells assessed as reduction in virus-induced cytopathic effect incubated for 48 hrs by Reed-Muench method; assay type: functional, organism-based; conditions: H3N2/95-359, MDCK

`CN(C)CCN(C)c1ccc(C#N)c(CN2CCN(c3ccc(Cl)cc3)CC2)c1` gave a Cmax [1] of 0.532 µg/mL, an EC50 (Hepatitis C virus [2]) of 0.003 µM and an AUC(0-t) at 72 h [3] of 1.28 µg·h/mL. For the same compound, the Activity [4] was “Non-Toxic”, the Activity [5] was “Non-Toxic” and the EC50 (Zika virus) was 5.15 µM. For the same compound, the Cmax [6] was 0.0945 µg/mL, the CC50 [7] was 18.4 µM and the CC50 [8] was 22.2 µM. It also gave a concentration at 72 h [9] of 0.00069 µg/mL, a selectivity ratio [10] of 3 and an MTD at 7 day [11] of over 1000 mg/kg. The EC50 (Hepatitis C virus [12]) was 0.0019 µM, the Vz [13] was 238.11697 L/kg and the Activity (Hepatitis C virus [14]; Hepacivirus hominis) was “Dose-dependent effect”. The EC50 (Hepatitis C virus [14]; J6/JFH/JC1, Huh7.5, 72 h) was 0.022 µM, the AUC(0-t) at 72 h [15] was 1.07 µg·h/mL and the EC50 (Hepatitis C virus [16]) was 0.083 to 0.125 µM. The Activity [17] was “Non-Toxic”, the Activity [18] was “Non-Toxic” and the concentration at 24 h [19] was 0.00616 µg/mL. For the same compound, the Activity (Hepatitis C virus [20]) was “inactive”, the Tmax [21] was 3 h and the CL/F [22] was 2.25 L/h/kg. It also gave an EC50 (Influenza A virus) of over 2.47 µM.
